These results are taken from ChEMBL document CHEMBL2177003, “Development of target protein-selective degradation inducer for protein knockdown” (Bioorg Med Chem, 2011).

Structures are written as SMILES. Active and inactive are the calls of the source. The calls are words filed in the database; no cut-off is given here.

Assay [1] addresses T1, Complex of retinoic acid binding (CRABPII) and inhibitor of apoptosis (cIAP1) proteins (Homo sapiens) (UniProt P29373+Q13490). Nature of the assay: Binding affinity to Flag-tagged cIAP1/CRABP2 expressed in human HT1080 cells assessed as induction in CRABP-2 degradation after 12 hrs by Western blot analysis. The assay is classed as cell-based. The settings on record: HT-1080. An outline of the steps: (§1)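 FLAG-tagged IAP-expressing HT1080 cells (1 × 10⁶), RPMI 1640 with 10% heat-inactivated FBS at 37 °C, 5% CO₂, treated for the stated period in medium with 10% FBS. SDS lysates equalized by BCA, resolved on 10–20% SDS–PAGE, PVDF, skim-milk block. Probed for CRABP-II, cIAP1, FLAG and β-actin with HRP secondaries, visualized by enhanced chemiluminescence.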

For assay [2], the system named is HT-1080. As to the kind of experiment: Induction of apoptosis in human HT1080 cells assessed as activation of caspase 3/7 at 30 uM after 24 hrs by fluorescence assay. The format is functional, cell-based. In a few lines:
(§2)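 HT1080 cells seeded at 2 × 10⁴/well, grown 24 h, then compounds added for 24 h with or without 30 μg/mL etoposide. Caspase-3/7 homogeneous reagent added, 10 h at room temperature. Fluorescence read at ex 485/em 535 nm and expressed as fold change in caspase activity. Means of triplicates; ANOVA with Bonferroni-type multiple t test.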

Assay [3] has as its system HT-1080. As to the kind of experiment: Induction of apoptosis in human HT1080 cells at 1 to 30 uM after 24 hrs by lactate dehydrogenase assay. The assay is classed as functional, cell-based. In a few lines: (§3)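 HT1080 cells seeded at 2 × 10⁴/well, grown 24 h at 37 °C, then exposed to compounds for 24 h with or without 30 μg/mL etoposide. LDH release measured with a non-radioactive cytotoxicity kit; lysis-buffer wells served as high control. Substrate 30 min at room temperature, stopped, A490 read. Means of triplicates.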

In assay [4] the test system is HT-1080. Nature of the assay: Induction of apoptosis in human HT1080 cells assessed as activation of caspase 3/7 at 30 uM after 24 hrs by fluorescence assay in presence of etoposide. The assay is classed as functional, cell-based. In a few lines:
as §2

Assay [5] deals with HT-1080. As to the kind of experiment: Induction of apoptosis in human HT1080 cells after 24 hrs by lactate dehydrogenase assay in presence of etoposide. The format is functional, cell-based. In a few lines: as §3
Assay [6] has as its target T1, Complex of retinoic acid binding (CRABPII) and inhibitor of apoptosis (cIAP1) proteins (Homo sapiens). As to the kind of experiment: Binding affinity to Flag-tagged cIAP1/CRABP2 expressed in human HT1080 cells assessed as induction in CRABP-2 degradation at 1 uM after 6 hrs by Western blot analysis in presence of MeBS. The format is cell-based. The conditions noted are these: HT-1080. (In general: A western blot detects proteins with antibodies after separation by electrophoresis.)

Assay [7] shares this target. As to the kind of experiment: Binding affinity to Flag-tagged cIAP1/CRABP2 expressed in human HT1080 cells assessed as induction in CRABP-2 degradation at 1 uM after 6 hrs by Western blot analysis in presence of proteasome inhibitor lactacystin. The assay is classed as cell-based. The conditions noted are these: HT-1080. An outline of the steps:
(§4)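 HT1080 cells expressing FLAG-tagged cIAP1 were pretreated with proteasome inhibitor (MG132 or lactacystin), then given 1 μM degrader for 6 h. CRABP-II read by Western blot: SDS lysates equalized by BCA, 10–20% SDS–PAGE, PVDF, ECL.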

For assay [8] the target is unchanged. Nature of the assay: Binding affinity to Flag-tagged cIAP1/CRABP2 expressed in human HT1080 cells assessed as induction in CRABP-2 degradation at 1 uM after 6 hrs by Western blot analysis. The format is cell-based. The conditions noted are these: HT-1080. An outline of the steps:
as §1

For assay [9], the system named is HT-1080. Nature of the assay: Induction of apoptosis in human HT1080 cells at 1 to 30 uM after 24 hrs by lactate dehydrogenase assay in presence of etoposide. The assay is classed as functional, cell-based. An outline of the steps:
as §3

Assay [10] has as its system IMR-32. Nature of the assay: Induction of apoptosis in human IMR32 cells assessed as activation of caspase 3/7 at 30 uM after 24 hrs by fluorescence assay. The assay is classed as functional, cell-based. An outline of the steps:
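IMR-32 cells seeded at 2 × 10⁴/well, grown 24 h, then exposed to compounds for 24 h. Caspase-3/7 homogeneous reagent added, 0.5 h at room temperature. Fluorescence read at ex 485/em 535 nm and expressed as fold change over control. Means of triplicates; ANOVA with Bonferroni-type multiple t test.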

The subject of assay [11] is HT-1080. Nature of the assay: Inhibition of cell proliferation in human HT1080 cells at 1 to 30 uM after 72 hrs by Alamar blue assay. The format is functional, cell-based. An outline of the steps:
(§5)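 Cells (IMR-32, HT1080 or MCF-7) seeded at 2 × 10⁴/well and grown 24 h at 37 °C. Compounds at various concentrations added for 0–72 h at 37 °C, 5% CO₂. AlamarBlue then added for 3 h at 37 °C. Fluorescence read at ex 540/em 590 nm and converted to percentage cell growth.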

In assay [12] the target is T1, Complex of retinoic acid binding (CRABPII) and inhibitor of apoptosis (cIAP1) proteins (Homo sapiens). As to the kind of experiment: Binding affinity to Flag-tagged cIAP1/CRABP2 expressed in human IMR32 cells assessed as reduction in MycN level at 1 to 10 uM after 48 hrs by Western blot analysis. The assay is classed as cell-based. The conditions noted are these: IMR-32.

Assay [13] shares this target. As to the kind of experiment: Binding affinity to Flag-tagged cIAP1/CRABP2 expressed in human HT1080 cells assessed as induction in cIAP1 degradation at 30 uM after 6 hrs by Western blot analysis. The format is cell-based. The settings on record: HT-1080. An outline of the steps:
as §1

Assay [14] shares this target. As to the kind of experiment: Binding affinity to Flag-tagged cIAP1/CRABP2 expressed in human IMR32 cells assessed as reduction in CRABP-2 level at 1 to 10 uM after 24 hrs by Western blot analysis. The conditions noted are these: IMR-32.
In assay [15] the test system is IMR-32. Nature of the assay: Inhibition of cell proliferation in human IMR32 cells after 72 hrs by Alamarblue assay. The format is functional, cell-based. An outline of the steps:
as §5

The target of assay [16] is T1, Complex of retinoic acid binding (CRABPII) and inhibitor of apoptosis (cIAP1) proteins (Homo sapiens). As to the kind of experiment: Binding affinity to Flag-tagged cIAP1/CRABP2 expressed in human HT1080 cells assessed as induction in CRABP-2 degradation at 1 uM after 6 hrs by Western blot analysis in presence of proteasome inhibitor MG132. The format is cell-based. The settings on record: HT-1080. In a few lines:
as §4

Assay [17] has the same target. As to the kind of experiment: Binding affinity to Flag-tagged cIAP1/CRABP2 expressed in human MCF7 cells assessed as reduction in CRABP2 level at 0.1 uM to 1 uM after 6 hrs by Western blot analysis. The assay is classed as cell-based.
Assay [18] has the same target. As to the kind of experiment: Binding affinity to Flag-tagged cIAP1/CRABP2 expressed in human HT1080 cells assessed as induction in CRABP-2 degradation after 6 hrs by Western blot analysis. The format is cell-based. The conditions noted are these: HT-1080. An outline of the steps: as §1
Assay [19] has the same target. Nature of the assay: Binding affinity to Flag-tagged cIAP1/CRABP2 expressed in human HT1080 cells assessed as induction in CRABP-2 degradation after 48 hrs by Western blot analysis. The assay is classed as cell-based. The settings on record: HT-1080. In a few lines: as §1
The target is the same in assay [20]. As to the kind of experiment: Binding affinity to Flag-tagged cIAP1/CRABP2 expressed in human HT1080 cells assessed as induction in cIAP1 degradation at 0.1 to 10 uM after 6 hrs by Western blot analysis. The conditions noted are these: HT-1080. The assay is classed as cell-based. In a few lines:
as §1

The test system of the next assay is MCF7. As to the kind of experiment: Inhibition of cell proliferation in human MCF7 cells at 1 to 30 uM after 72 hrs by Alamar blue assay. The format is functional, cell-based. In a few lines: as §5
On the technique in general: Resazurin is reduced to fluorescent resorufin, in cell work by metabolically active cells.

In assay [21] the target is T1, Complex of retinoic acid binding (CRABPII) and inhibitor of apoptosis (cIAP1) proteins (Homo sapiens). As to the kind of experiment: Binding affinity to Flag-tagged cIAP1/CRABP2 expressed in human HT1080 cells assessed as reduction in CRABP2 level at 0.1 uM to 1 uM after 6 hrs by Western blot analysis. The assay is classed as cell-based. The conditions noted are these: HT-1080. In a few lines: as §1

For assay [22] the target is unchanged. Nature of the assay: Binding affinity to Flag-tagged cIAP1/CRABP2 expressed in human HT1080 cells assessed as formation of ternary complex by GST-pull down assay. The format is cell-based. The settings on record: HT-1080.
The target of assay [23] is Baculoviral IAP repeat-containing protein 2 (Homo sapiens) (UniProt Q13490). Nature of the assay: Induction of auto-degradation of Flag-tagged cIAP1 expressed in HT1080 cells at 0.1 to 10 uM by Western blot analysis. The assay is classed as cell-based. The conditions noted are these: HT-1080. An outline of the steps: as §1
The target of assay [24] is T1, Complex of retinoic acid binding (CRABPII) and inhibitor of apoptosis (cIAP1) proteins (Homo sapiens). As to the kind of experiment: Binding affinity to Flag-tagged cIAP1/CRABP2 expressed in human HT1080 cells assessed as induction in CRABP-2 degradation at 0.1 to 10 uM after 6 hrs by Western blot analysis. The conditions noted are these: HT-1080. The assay is classed as cell-based. An outline of the steps:
as §1

The test system of assay [25] is IMR-32. Nature of the assay: Inhibition of cell proliferation in human IMR32 cells at 1 to 30 uM after 72 hrs by Alamarblue assay. The assay is classed as functional, cell-based. An outline of the steps: as §5
The next assay deals with XIAP (Homo sapiens). Nature of the assay: Binding affinity to Flag-tagged XIAP expressed in HT1080 cells assessed as degradation of XIAP at 0.1 to 10 uM after 6 hrs by Western blot analysis. The conditions noted are these: HT-1080.
Assay [26] deals with Baculoviral IAP repeat-containing protein 2 (Homo sapiens) (UniProt Q13490). As to the kind of experiment: Inhibition of MeBS-induced degradation of Flag-tagged cIAP1 expressed in HT1080 cells at 100 to 1000 uM by Western blot analysis. The format is cell-based. The settings on record: HT-1080.
The target is the same in assay [27]. Nature of the assay: Induction of degradation of Flag-tagged cIAP1 expressed in HT1080 cells at […] by Western blot analysis in presence of MG132. The assay is classed as cell-based. The conditions noted are these: HT-1080.
For assay [28] the target is unchanged. Nature of the assay: Induction of auto-degradation of Flag-tagged cIAP1 expressed in HT1080 cells at […] by Western blot analysis. The assay is classed as cell-based. The settings on record: HT-1080.

Sequence of Baculoviral IAP repeat-containing protein 2 (Homo sapiens) (Q13490 whole entry): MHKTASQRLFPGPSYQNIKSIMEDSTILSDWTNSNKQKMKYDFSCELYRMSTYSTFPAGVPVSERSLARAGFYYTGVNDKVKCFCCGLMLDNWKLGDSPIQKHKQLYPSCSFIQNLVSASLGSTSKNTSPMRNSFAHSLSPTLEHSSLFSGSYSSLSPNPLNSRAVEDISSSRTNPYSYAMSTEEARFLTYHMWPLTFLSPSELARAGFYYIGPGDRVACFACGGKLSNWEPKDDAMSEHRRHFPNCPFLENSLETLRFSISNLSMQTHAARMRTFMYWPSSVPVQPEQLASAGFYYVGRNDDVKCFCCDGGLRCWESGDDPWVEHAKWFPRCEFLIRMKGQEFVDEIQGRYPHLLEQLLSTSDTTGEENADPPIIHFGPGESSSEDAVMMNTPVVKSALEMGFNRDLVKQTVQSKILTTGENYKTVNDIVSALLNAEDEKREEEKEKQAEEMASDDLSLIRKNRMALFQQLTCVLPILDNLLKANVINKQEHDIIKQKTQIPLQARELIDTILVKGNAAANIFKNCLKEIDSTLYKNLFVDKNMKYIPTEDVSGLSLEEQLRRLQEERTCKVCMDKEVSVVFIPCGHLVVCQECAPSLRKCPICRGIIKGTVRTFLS

On to `CC1=C(/C=C/C(C)=C/C=C/C(C)=C/C(=O)O)C(C)(C)CC/C1=N\OCC(=O)NCCOCCOCCOC(=O)[C@H](CC(C)C)NC(=O)[C@@H](O)[C@H](N)Cc1ccccc1`, for which the result (in assay [1]; in the assay on HT-1080 [4]) was Active. The outcome in the assay with HT-1080 [2] and with HT-1080 [3] was inactive. For the same compound, in the assay with HT-1080 [5], the Activity entry is “Dose-dependent effect”.

Regarding `CC1=C(/C=C/C(C)=C/C=C/C(C)=C/C(=O)O)C(C)(C)CC/C1=N\OCC(=O)NCCOCCOCCNC(=O)[C@H](CC(C)C)NC(=O)[C@@H](O)[C@H](N)Cc1ccccc1`, the outcome (in assay [6]; in assay [7]; with HT-1080 [2]; in the assay on HT-1080 [9]; with HT-1080 [4]; in the assay with HT-1080 [11]) was inactive. Besides, the outcome (in assay [13]; in assay [16]; in assay [20]; in the assay with MCF7) was inactive. Besides, the outcome (in assay [8]; in the assay on IMR-32 [10]; in [12]; in assay [14]; in assay [17]; in [19]) was Active. For the same compound, the result in [21] and in assay [22] was Active. Further, the inhibition entry with IMR-32 [15] is “Dose-dependent effect”. The Activity result in assay [18] is “Dose-dependent effect”.

In the case of `CNC(=O)[C@H](CC(C)C)NC(=O)CCCc1ccccc1`, in [23], the outcome was inactive.

`CC1=C(/C=C/C(C)=C/C=C/C(C)=C/C(=O)O)C(C)(C)CC/C1=N\OCC(=O)NCCOCCOCCNC(=O)[C@H](CC(C)C)NC(=O)CCCc1ccccc1`: the outcome in [24], in [20] and in assay [22] was inactive.

Take `CNC(=O)[C@H](CC(C)C)NC(=O)[C@@H](O)[C@H](N)Cc1ccccc1`: the inhibition entry with IMR-32 [25] was “inactive”. Further, the outcome (with IMR-32 [10]; in the assay with XIAP (Homo sapiens); in assay [27]; in assay [28]; in assay [23]) was inactive. Also, the inhibition result in assay [26] is “Active”.

Regarding `COC(=O)[C@H](CC(C)C)NC(=O)[C@@H](O)[C@H](N)Cc1ccccc1`, the inhibition result in the assay with IMR-32 [25] was “inactive”. The result with HT-1080 [2], with HT-1080 [3] and in the assay on IMR-32 [10] was inactive. In addition, the outcome with HT-1080 [4] was Active. For the same compound, the Activity entry in the assay with HT-1080 [5] was “Dose-dependent effect”.
